Where a SMILES comes first, the peptide text is derived from it. Bridges are numbered along the chain shown (N, C = ends). [ ]: non-standard residue; d: D form. Ala(1-amidino-4-piperidyl) = N=C(N)N1CCC(C[C@H](N)C(=O)O)CC1
What was measured:
[1] = target: Vitamin K-dependent protein C (Homo sapiens, UniProt P04070); assay: Inhibition of human activated protein C after 15 mins using H-D-Ile-Pro-Arg-p-nitroanilide as substrate
How it was run: (§1)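 Chromogenic substrate was added at about its KM; for KLK1 this was S-2251. Initial velocities were monitored at 405 nm.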

Prothrombin [2] = target: Prothrombin (Mus musculus, UniProt P19221); assay: Inhibition of mouse thrombin after 15 mins using H-D-Ile-Pro-Arg-p-nitroanilide as substrate; how it was run: as §1
Prothrombin [3] = target: Prothrombin (Homo sapiens, UniProt P00734); assay: Inhibition of human thrombin after 15 mins using H-D-Ile-Pro-Arg-p-nitroanilide as substrate; how it was run: as §1
[4] = target: Tissue-type plasminogen activator (Mus musculus, UniProt P11214); assay: Inhibition of mouse tPA after 15 mins using Z-D-Arg-Gly-Arg-p-nitroanilide as substrate; how it was run: as §1
[5] = target: T1, Suppressor of tumorigenicity 14 protein (Homo sapiens, UniProt Q9Y5Y6); assay: Inhibition of human matriptase after 15 mins using H-D-Ile-Pro-Arg-p-nitroanilide as substrate
T1 sequence (Q9Y5Y6 whole entry): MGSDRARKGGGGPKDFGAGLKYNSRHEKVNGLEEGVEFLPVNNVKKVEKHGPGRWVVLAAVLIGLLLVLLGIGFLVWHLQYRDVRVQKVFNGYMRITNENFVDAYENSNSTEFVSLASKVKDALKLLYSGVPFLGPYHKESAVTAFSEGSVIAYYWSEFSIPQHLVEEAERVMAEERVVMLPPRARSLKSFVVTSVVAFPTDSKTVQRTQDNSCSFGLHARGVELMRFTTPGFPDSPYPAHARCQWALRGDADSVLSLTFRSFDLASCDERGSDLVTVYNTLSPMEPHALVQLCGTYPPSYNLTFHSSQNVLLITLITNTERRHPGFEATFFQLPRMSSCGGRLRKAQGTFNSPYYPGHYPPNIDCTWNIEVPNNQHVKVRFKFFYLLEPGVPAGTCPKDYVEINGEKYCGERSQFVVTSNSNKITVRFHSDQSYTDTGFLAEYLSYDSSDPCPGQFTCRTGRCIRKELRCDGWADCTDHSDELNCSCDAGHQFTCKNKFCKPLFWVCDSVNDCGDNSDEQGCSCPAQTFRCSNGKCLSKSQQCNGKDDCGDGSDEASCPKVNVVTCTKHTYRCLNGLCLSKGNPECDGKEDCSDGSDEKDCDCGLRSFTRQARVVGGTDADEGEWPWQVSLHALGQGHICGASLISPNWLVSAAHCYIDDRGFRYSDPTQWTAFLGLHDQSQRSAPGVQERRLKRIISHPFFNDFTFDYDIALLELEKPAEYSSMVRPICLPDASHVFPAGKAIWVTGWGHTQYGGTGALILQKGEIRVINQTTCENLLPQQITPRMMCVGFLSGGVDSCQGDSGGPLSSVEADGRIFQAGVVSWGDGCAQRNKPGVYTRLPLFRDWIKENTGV

[6] = target: Tissue-type plasminogen activator (Homo sapiens, UniProt P00750); assay: Inhibition of human tPAn after 15 mins using H-D-Ile-Pro-Arg-p-nitroanilide as substrate; how it was run: as §1
[7] = target: T2, Urokinase-type plasminogen activator (Homo sapiens, UniProt P00749); assay: Binding affinity to human uPA
[8] = target: Urokinase-type plasminogen activator (Mus musculus) (UniProt P06869); assay: Binding affinity to mouse uPA
Coagulation factor XI = Coagulation factor XI (Homo sapiens, UniProt P03951); assay: Inhibition of human coagulation factor 11a after 15 mins
Plasma kallikrein [9] = target: Plasma kallikrein (Mus musculus, UniProt P26262); assay: Inhibition of mouse plasma kallikrein for 15 mins using H-D-Pro-Phe-Arg-p-nitroanilide as substrate; format: cell-free; how it was run: as §1
Serine protease 1 = target: T3, Serine protease 1 (Bos taurus, UniProt P00760); assay: Inhibition of bovine beta-trypsin after 15 mins using Bz-Ile-Glu(g-OR)-Gly-Arg-p-nitroanilide as substrate; how it was run: as §1
T3 sequence (P00760 whole entry): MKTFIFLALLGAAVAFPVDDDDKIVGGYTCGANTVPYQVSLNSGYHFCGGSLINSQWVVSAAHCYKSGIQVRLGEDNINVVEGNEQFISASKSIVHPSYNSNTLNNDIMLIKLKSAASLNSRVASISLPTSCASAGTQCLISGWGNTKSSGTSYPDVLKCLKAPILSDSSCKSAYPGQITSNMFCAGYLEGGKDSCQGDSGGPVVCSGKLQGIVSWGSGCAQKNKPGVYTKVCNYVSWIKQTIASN

Plasminogen [10] = target: Plasminogen (Mus musculus, UniProt P20918); assay: Inhibition of mouse plasmin after 15 mins using H-D-Ile-Pro-Arg-p-nitroanilide as substrate; how it was run: as §1
Kallikrein-1 = Kallikrein-1 (Homo sapiens, UniProt P06870); assay: Inhibition of human KLK1 after 15 mins using Val-Leu-Lys-p-nitroanilide as substrate; how it was run: as §1
[11] = target: T2, Urokinase-type plasminogen activator; assay: Inhibition of human uPA for 15 mins using pyro-Glu-Gly-Arg-p-nitroanilide as substrate
Plasminogen [12] = target: Plasminogen (Homo sapiens, UniProt P00747); assay: Inhibition of human plasmin after 15 mins using H-D-Ile-Pro-Arg-p-nitroanilide as substrate; how it was run: as §1
[13] = target: Urokinase-type plasminogen activator (Mus musculus, UniProt P06869); assay: Inhibition of mouse uPA for 15 mins using pyro-Glu-Gly-Arg-p-nitroanilide as substrate
Plasma kallikrein [14] = target: Plasma kallikrein (Homo sapiens, UniProt P03952); assay: Inhibition of human plasma kallikrein for 15 mins using H-D-Pro-Phe-Arg-p-nitroanilide as substrate; format: cell-free
Chain of Plasma kallikrein (Homo sapiens, UniProt P03952) (P03952 20-390 limits assumed): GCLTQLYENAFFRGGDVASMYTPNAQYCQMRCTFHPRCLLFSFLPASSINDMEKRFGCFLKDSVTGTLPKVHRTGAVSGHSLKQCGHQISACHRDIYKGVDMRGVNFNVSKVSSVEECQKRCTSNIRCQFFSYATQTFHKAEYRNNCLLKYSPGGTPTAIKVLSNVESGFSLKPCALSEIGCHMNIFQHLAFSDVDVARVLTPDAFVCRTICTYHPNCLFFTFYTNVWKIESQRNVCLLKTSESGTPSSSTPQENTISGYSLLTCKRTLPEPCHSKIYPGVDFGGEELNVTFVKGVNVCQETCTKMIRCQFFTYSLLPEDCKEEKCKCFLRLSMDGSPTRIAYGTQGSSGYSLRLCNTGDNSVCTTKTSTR
Chain of Plasma kallikrein (Homo sapiens, UniProt P03952) (P03952 391-638 limits assumed): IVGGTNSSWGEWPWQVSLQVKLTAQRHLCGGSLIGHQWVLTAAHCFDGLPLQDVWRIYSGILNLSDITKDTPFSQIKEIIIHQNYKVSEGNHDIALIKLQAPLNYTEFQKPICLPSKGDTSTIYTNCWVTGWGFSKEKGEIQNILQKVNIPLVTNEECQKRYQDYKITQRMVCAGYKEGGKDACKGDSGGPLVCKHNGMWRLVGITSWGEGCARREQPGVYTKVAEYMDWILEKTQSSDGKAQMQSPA

Chain of Tissue-type plasminogen activator (Mus musculus, UniProt P11214) (P11214 whole entry): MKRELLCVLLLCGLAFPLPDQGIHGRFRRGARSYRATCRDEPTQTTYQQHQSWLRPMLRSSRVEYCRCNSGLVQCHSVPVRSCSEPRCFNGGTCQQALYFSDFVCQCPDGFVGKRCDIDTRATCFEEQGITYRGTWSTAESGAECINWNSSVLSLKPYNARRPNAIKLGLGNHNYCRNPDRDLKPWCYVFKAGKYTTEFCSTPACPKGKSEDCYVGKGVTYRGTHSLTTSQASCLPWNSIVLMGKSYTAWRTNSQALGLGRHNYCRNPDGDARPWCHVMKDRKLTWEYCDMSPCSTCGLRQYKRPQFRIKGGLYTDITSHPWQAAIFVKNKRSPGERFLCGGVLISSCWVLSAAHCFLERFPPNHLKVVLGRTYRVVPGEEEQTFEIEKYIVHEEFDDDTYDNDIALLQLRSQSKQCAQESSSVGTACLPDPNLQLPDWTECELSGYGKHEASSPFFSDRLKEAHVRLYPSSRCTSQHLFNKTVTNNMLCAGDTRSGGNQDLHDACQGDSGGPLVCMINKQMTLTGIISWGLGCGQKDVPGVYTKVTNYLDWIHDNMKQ
Chain of Tissue-type plasminogen activator (Homo sapiens, UniProt P00750) (P00750 whole entry): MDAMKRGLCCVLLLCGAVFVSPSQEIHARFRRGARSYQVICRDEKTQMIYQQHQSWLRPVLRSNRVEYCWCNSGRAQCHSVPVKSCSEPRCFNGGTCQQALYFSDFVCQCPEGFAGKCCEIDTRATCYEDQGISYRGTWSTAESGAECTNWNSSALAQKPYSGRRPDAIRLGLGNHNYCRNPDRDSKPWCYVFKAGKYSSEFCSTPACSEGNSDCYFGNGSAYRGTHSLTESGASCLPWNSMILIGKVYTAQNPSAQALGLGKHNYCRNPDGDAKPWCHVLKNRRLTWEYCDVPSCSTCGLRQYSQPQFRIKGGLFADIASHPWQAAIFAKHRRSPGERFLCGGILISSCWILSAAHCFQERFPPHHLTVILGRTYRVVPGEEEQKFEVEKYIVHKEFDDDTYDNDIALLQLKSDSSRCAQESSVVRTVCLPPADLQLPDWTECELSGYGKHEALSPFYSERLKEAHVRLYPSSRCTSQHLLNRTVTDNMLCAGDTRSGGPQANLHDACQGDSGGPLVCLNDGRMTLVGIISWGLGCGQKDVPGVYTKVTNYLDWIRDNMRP
Chain of Vitamin K-dependent protein C (P04070 43-197 limits assumed): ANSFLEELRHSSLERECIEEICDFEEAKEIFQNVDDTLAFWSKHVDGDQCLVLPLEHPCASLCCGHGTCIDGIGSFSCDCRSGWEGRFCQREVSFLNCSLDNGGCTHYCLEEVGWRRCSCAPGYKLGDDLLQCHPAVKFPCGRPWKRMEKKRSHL
Chain of Vitamin K-dependent protein C (P04070 212-461 limits assumed): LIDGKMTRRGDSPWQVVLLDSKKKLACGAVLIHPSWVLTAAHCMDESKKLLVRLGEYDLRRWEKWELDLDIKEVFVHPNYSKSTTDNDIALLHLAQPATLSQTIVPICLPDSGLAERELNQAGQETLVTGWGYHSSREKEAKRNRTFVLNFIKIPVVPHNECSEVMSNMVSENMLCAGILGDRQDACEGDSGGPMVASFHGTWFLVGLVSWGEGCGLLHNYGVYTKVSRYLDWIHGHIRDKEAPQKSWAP
Chain of Urokinase-type plasminogen activator (Mus musculus, UniProt P06869) (P06869 21-178 limits assumed): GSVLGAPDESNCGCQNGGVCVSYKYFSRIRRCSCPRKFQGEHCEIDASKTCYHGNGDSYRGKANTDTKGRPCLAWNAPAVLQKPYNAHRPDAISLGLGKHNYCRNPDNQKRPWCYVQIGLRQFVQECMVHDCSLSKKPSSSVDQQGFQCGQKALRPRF
Chain of Urokinase-type plasminogen activator (Mus musculus, UniProt P06869) (P06869 180-433 limits assumed): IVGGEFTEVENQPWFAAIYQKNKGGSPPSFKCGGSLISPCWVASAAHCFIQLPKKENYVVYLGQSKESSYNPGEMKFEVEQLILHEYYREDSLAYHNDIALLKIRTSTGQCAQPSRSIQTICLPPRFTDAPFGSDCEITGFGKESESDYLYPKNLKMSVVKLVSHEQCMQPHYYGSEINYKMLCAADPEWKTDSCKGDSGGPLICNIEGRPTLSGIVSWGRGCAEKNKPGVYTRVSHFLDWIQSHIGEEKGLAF
Chain of Urokinase-type plasminogen activator (Mus musculus) (P06869 21-178 limits assumed): as the sequence (P06869 21-178 limits assumed) above
Chain of Urokinase-type plasminogen activator (Mus musculus) (P06869 180-433 limits assumed): as the sequence (P06869 180-433 limits assumed) above
Chain of Coagulation factor XI (P03951 19-387 limits assumed): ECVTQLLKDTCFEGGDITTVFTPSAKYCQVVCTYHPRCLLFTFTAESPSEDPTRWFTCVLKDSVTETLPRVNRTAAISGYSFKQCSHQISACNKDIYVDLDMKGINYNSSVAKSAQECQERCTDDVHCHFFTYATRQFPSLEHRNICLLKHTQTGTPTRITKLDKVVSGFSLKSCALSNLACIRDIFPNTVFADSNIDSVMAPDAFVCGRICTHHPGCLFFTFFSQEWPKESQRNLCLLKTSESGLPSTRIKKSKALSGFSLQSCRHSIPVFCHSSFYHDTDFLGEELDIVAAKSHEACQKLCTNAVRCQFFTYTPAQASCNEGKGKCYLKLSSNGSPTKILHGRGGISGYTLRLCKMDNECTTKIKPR
Chain of Coagulation factor XI (P03951 388-625 limits assumed): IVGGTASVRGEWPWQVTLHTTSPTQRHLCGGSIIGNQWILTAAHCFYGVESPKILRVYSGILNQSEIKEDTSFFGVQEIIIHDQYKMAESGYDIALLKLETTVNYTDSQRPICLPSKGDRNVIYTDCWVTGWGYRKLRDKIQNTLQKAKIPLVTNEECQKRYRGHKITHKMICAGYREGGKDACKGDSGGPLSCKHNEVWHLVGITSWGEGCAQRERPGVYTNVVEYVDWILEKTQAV
Chain of Kallikrein-1 (P06870 whole entry): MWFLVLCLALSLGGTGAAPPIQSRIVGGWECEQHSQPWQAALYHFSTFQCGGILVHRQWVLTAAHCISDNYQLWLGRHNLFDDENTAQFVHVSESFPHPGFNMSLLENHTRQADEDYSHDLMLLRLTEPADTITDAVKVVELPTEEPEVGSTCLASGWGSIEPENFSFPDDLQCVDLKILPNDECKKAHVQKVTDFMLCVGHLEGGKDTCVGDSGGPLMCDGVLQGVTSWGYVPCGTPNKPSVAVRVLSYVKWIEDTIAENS
Chain of Plasminogen (Homo sapiens, UniProt P00747) (P00747 97-580 limits assumed): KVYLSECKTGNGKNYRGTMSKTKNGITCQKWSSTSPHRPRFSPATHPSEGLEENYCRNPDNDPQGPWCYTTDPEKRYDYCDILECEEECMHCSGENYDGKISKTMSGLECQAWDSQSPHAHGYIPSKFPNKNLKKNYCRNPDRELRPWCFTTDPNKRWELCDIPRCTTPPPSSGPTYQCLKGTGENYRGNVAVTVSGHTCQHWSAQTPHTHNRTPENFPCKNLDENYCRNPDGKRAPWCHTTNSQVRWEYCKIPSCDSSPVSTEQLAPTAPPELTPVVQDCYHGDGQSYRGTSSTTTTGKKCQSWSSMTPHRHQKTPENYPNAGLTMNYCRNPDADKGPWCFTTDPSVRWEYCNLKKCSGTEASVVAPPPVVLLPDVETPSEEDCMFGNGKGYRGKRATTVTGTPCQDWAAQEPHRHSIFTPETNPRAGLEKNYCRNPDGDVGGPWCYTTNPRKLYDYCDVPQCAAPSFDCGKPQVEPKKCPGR
Chain of Plasminogen (Homo sapiens, UniProt P00747) (P00747 581-810 limits assumed): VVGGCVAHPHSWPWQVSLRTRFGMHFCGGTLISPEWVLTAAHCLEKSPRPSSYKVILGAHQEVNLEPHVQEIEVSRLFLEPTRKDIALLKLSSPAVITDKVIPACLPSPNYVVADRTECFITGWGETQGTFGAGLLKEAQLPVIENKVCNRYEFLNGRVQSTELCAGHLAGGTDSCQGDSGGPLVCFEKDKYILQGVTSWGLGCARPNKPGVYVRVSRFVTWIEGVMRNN

| Compound | Ki [1] [µM] | Ki (Prothrombin [2]) [µM] | Ki (Prothrombin [3]) [µM] | Ki [4] [µM] | Ki [5] [µM] | Ki [6] [µM] | Activity [7] [nM] | Activity [8] [nM] | Ki (Coagulation factor XI) [µM] | Ki (Plasma kallikrein [9]) [µM] | Ki (Serine protease 1) [µM] | Ki (Plasminogen [10]) [µM] | Ki (Kallikrein-1) [µM] | Ki [11] [µM] | Ki (Plasminogen [12]) [µM] | Ki [13] [µM] | Ki (Plasma kallikrein [14]) [µM] |
| --- | --- | --- | --- | --- | --- | --- | --- | --- | --- | --- | --- | --- | --- | --- | --- | --- | --- |
| CC(C)C[C@@H]1NC(=O)[C@H](C)NC(=O)[C@H](CC2CCN(C(=N)N)CC2)NC(=O)[C@H](Cc2ccccc2)NC(=O)[C@H](CCCNC(=N)N)NC(=O)[C@H](C)NC(=O)[C@@H]2CCCN2C(=O)[C@@H](N)CSSC[C@@H](C(=O)O)NC(=O)[C@H](Cc2ccccc2)NC1=O (H-CPARF[Ala(1-amidino-4-piperidyl)]ALFC-OH; disulfide 1-10) | > 1000 | > 1000 | > 1000 | > 1000 | > 1000 | > 1000 | – | – | – | – | – | – | – | – | – | – | – |
| CC(C)C[C@@H]1NC(=O)[C@H](C)NC(=O)[C@H](CC2CCN(C(=N)N)CC2)NC(=O)[C@H](Cc2ccccc2)NC(=O)[C@H](CCCNC(=N)N)NC(=O)[C@H](C)NC(=O)[C@@H]2CCCN2C(=O)[C@@H](N)CSSC[C@@H](C(=O)O)NC(=O)[C@H](Cc2c[nH]c3ccccc23)NC1=O (H-CPARF[Ala(1-amidino-4-piperidyl)]ALWC-OH; disulfide 1-10) | > 1000 | > 1000 | > 1000 | > 1000 | > 1000 | > 1000 | – | – | – | – | – | – | – | – | – | – | – |
| CC(C)C[C@@H]1NC(=O)[C@H](Cc2ccc(O)cc2)NC(=O)[C@H](CCCNC(=N)N)NC(=O)[C@H](CO)NC(=O)[C@H](Cc2ccc(O)cc2)NC(=O)[C@H](C)NC(=O)[C@@H]2CCCN2C(=O)[C@@H](N)CSSC[C@@H](C(=O)O)NC(=O)[C@H](CC(=O)O)NC1=O (H-CPAYSRYLDC-OH; disulfide 1-10) | > 1000 | > 1000 | > 1000 | > 1000 | > 1000 | > 1000 | 530 | 2 | – | – | – | – | – | – | – | – | – |
| CC(C)C[C@@H]1NC(=O)[C@H](Cc2ccc(O)cc2)NC(=O)[C@H](CC2CCN(C(=N)N)CC2)NC(=O)[C@H](CO)NC(=O)[C@H](Cc2ccc(O)cc2)NC(=O)[C@H](C)NC(=O)[C@@H]2CCCN2C(=O)[C@@H](N)CSSC[C@@H](C(=O)O)NC(=O)[C@H](CC(=O)O)NC1=O (H-CPAYS[Ala(1-amidino-4-piperidyl)]YLDC-OH; disulfide 1-10) | > 1000 | > 1000 | > 1000 | > 1000 | > 1000 | > 1000 | – | – | – | – | – | – | – | – | – | – | – |
| CC(C)C[C@@H]1NC(=O)[C@H](C)NC(=O)[C@H](CC2CCN(C(=N)N)CC2)NC(=O)[C@H](Cc2ccccc2)NC(=O)[C@H](CCCNC(=N)N)NC(=O)[C@H](CCCCN)NC(=O)[C@@H]2CCCN2C(=O)[C@@H](N)CSSC[C@@H](C(=O)O)NC(=O)[C@H](Cc2ccccc2)NC1=O (H-CPKRF[Ala(1-amidino-4-piperidyl)]ALFC-OH; disulfide 1-10) | > 1000 | > 1000 | > 1000 | > 1000 | > 1000 | > 1000 | – | – | 12.1 | 0.043 | 14.1 | 3.42 | 0.384 | > 1000 | 12.5 | > 1000 | 0.022 |

Source: ChEMBL document CHEMBL3734702, “Design of Specific Serine Protease Inhibitors Based on a Versatile Peptide Scaffold: Conversion of a Urokinase Inhibitor to a Plasma Kallikrein Inhibitor” (J Med Chem, 2015)
